The results in this text go back to PMC5079537 (Cancer cell, 2016).

For data set [1], the system named is endogenous MDM2 in cancer cells. The data set is described as follows: IP-Western blot for ubiquitination of endogenous MDM2. Type of data set: cell-based, human. The method in brief: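 EU-1 cells treated with 10 μM test compound or a control compound. Lysed in Tris pH 7.6/NaCl/NP-40 buffer with protease and phosphatase inhibitors, cleared, then immunoprecipitated with anti-MDM2 on protein G/protein A-agarose. Immunoprecipitates run on SDS-PAGE, transferred to nitrocellulose, probed with anti-ubiquitin and detected by chemiluminescence.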

The test system of data set [2] is caspases 3, 7 and 9, PARP. The data set is described as follows: Western blot and ELISA for caspase activation and PARP cleavage. Type of data set: cell-based, human. The note with it: ALL and NB cells. The essentials:
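Western blot of caspase-3 activation and PARP cleavage in cancer cells treated with test compounds at 1 or 10 μM, or a control compound at 10 μM, over a time course. Cells were lysed in 50 mM Tris pH 7.6, 150 mM NaCl, 1% NP-40 with phosphatase and protease inhibitors. Lysates were run on SDS-PAGE, transferred to nitrocellulose, probed with specific antibodies and detected by chemiluminescence.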

Data set [3] deals with MDM2 and XIAP expression in ALL and NB cells. As to the kind of experiment: Western blot for MDM2 and XIAP expression in cancer cells. Type of data set: cell-based, human. The essentials:
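MDM2-overexpressing ALL lines (EU-1, EU-3) and NB lines (SH-EP1, NB-1691) were treated with test compounds for 24 hr. Time-course and dose-response runs were done in EU-1. Lysis was in Tris pH 7.6/NaCl/1% NP-40 buffer with phosphatase and protease inhibitors. Lysates were resolved by SDS-PAGE, transferred to nitrocellulose, probed for MDM2 and XIAP, and detected by chemiluminescence.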

Data set [4] deals with 12 cancer cell lines (6 ALL and 6 NB). It counts as cell-based. The note with it: 24 hr.
For data set [5], the system named is NBMM cells (normal human hematopoiesis). The data set is described as follows: Clonogenic analyses for CFU-GM and BFU-E. It counts as cell-based. The note with it: colonies after 14 days.
The target of data set [6] is XIAP IRES. As to the kind of experiment: Fluorescent titration binding assay. The note with it: read-out: binding Kd to XIAP IRES. The essentials:
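Fluorescence-labelled XIAP IRES RNA (excitation 485 nm, emission 530 nm) titrated with increasing test compound concentrations. Relative change in fluorescence intensity traced and normalised to derive binding Kd.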

Data set [7] relates to human normal bone marrow mononuclear (NBMM) cells. The data set is described as follows: WST cytotoxic assay on normal bone marrow cells. It counts as cell-based. The method in brief: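 Normal human bone marrow mononuclear cells came from five consenting donors under IRB approval. Cells in 96-well plates got a range of test compound concentrations for 20 hr, then WST (25 μg/well) for another 4 hr. OD read at 450 nm against 620 nm reference. Mean ± SD of three independent experiments.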

Data set [8] has as its target T1, MDM2 RING protein (Homo sapiens, UniProt Q00987). As to the kind of experiment: Fluorescent titration binding assay. The method in brief:
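Binding to GST-MDM2 RING protein measured by fluorescence titration, using the protein's intrinsic fluorescence (excitation 280 nm, emission 335 nm). Protein titrated with increasing test compound concentrations. Relative change in fluorescence intensity traced and normalised to derive binding Kd.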

For data set [9], the system named is Hsd:ICR (CD-1) normal mice. The note with it: 100 mg/kg.
For data set [10], the system named is EU-1 leukemia cells in SCID mice. As to the kind of experiment: EU-1 leukemia xenograft in SCID mice. It counts as in vivo.
Data set [11] deals with p53 in EU-1 cells. As to the kind of experiment: Western blot for p53 expression. It counts as cell-based, human. Conditions: 1 μM MX3 or 10 μM MX69, 2 to 8 hr after treatment.
The subject of data set [12] is p53 in EU-1 cells. The data set is described as follows: CHX pulse-chase assay, p53 turnover. It counts as cell-based, human. Conditions: control less than 30 min.
Data set [13] has as its system XIAP IRES. The data set is described as follows: Dicistronic reporter assay. It counts as cell-based. The note with it: dicistronic plasmid pRL-xi-FL.
The subject of data set [14] is MDM2 in EU-1 cells. As to the kind of experiment: CHX pulse-chase assay, MDM2 turnover. It counts as cell-based, human. Conditions: 10 μM for 4 hr, control greater than 90 min.
Data set [15] concerns EU-1 cells. The data set is described as follows: Annexin-V FITC staining for apoptosis. It counts as cell-based, human. The note with it: 10 μM. The method in brief: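 EU-1 cells treated with 10 μM test compound were washed in PBS and stained with FITC-annexin V and 7-AAD using a kit per the maker's protocol. Read by fluorescence microscopy (annexin V green, 7-AAD red) and by flow cytometry. For flow quantitation, cells were treated for 24 hr. Mean of three independent experiments, bars ± SD.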

Data set [16] addresses T1, MDM2 RING protein. As to the kind of experiment: ITC binding assay. Conditions: read-out: binding Kd to MDM2 RING protein.
For data set [17], the system named is Hsd:ICR (CD-1) normal mice. The data set is described as follows: Maximum tolerated dose. Conditions: doses between 25 and 200 mg/kg i.p., 3 days/week x 2 courses. It counts as in vivo.
The test system of data set [18] is MYCN IRES. The data set is described as follows: Dicistronic reporter assay, control IRES. Type of data set: cell-based.

T1 sequence (Q00987 438-479 limits assumed): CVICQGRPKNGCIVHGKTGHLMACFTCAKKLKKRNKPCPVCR

Take `O=C1c2c(O)ccc(O)c2C(=O)c2c(NCCNCCO)ccc(NCCNCCO)c21` [MX3, mitoxantrone, reference compound]: the “ubiquitination of endogenous MDM2” value in data set [1] is listed as “induced ubiquitination”. Besides, the “activation of caspases 3, 7 and 9 and cleavage of PARP” value in data set [2] is “activation of these caspases and cleavage of PARP were detected”. Moreover, in [3], the “inhibition of MDM2 and XIAP protein expression” value was “inhibited expression of both MDM2 and XIAP”. Also, the cytotoxic effect entry in data set [4] is “most potent cytotoxic effect”. For the same molecule, in [5] (1 μM), the “inhibitory effect on BFU-E” value is recorded as “severe inhibitory effects”. Also, the Kd in data set [6] stood at 5.26 µM. The “cell survival of NBMM” value in data set [7] (2 μM, 24 hr) is recorded as “about 50%”. In data set [8], the “binding to MDM2 RING protein” value is listed as “neither of these leads bound”.

`Cc1ccc(NS(=O)(=O)c2ccc3c(c2)C2C=CCC2C(c2ccc(C(=O)O)cc2)N3)cc1C` (stereo not drawn) [MX69]: in data set [9], the ALT result is recorded as “no significant increases”, the AST result is “no significant increases”, the BUN result is “no significant increases” and the PLT result is “no significant decreases”. Further, in data set [9], the WBC entry was “no significant decreases”; the “histopathology of heart, liver and kidney” value is given as “no evidence of toxicity”. Besides, in [1], the “ubiquitination of endogenous MDM2” value is listed as “induced ubiquitination”. In addition, the “activation of caspases 3, 7 and 9 and cleavage of PARP” value in [2] is “activation of these caspases and cleavage of PARP were detected”. Besides, in [3], the “inhibition of MDM2 and XIAP protein expression” value is “inhibited expression of both MDM2 and XIAP”. Also, the cytotoxic effect result in [4] was “significant cytotoxic effect”. For the same molecule, the “mice that died within 98–143 days after inoculation” value in [10] (50 mg/kg i.p.) is reported as “Forty”. Also, the “mice that died within 98–143 days after inoculation” value in data set [10] (75 mg/kg i.p.) stood at 20%. Moreover, in data set [10] (up to 40-days post-treatment), the “adverse effects (body weight, fur pattern)” value is “no adverse effects”. Also, in data set [11], the p53 protein levels entry was “significantly increased”. In data set [5] (10 μM), the “inhibitory effect on BFU-E” value is “little inhibitory effect” and the “inhibitory effect on CFU-GM” value is “little inhibitory effect”. In addition, the p53 half-life result in [12] is “remarkably increased”. Further, in data set [13], the “XIAP IRES-mediated translation of firefly luciferase” value was “inhibited”. Further, in data set [14], the MDM2 half-life was below 30 min. The “cell survival of NBMM” value in data set [7] (2–8 μM for 24 hr) is given as “over 90%”. The equilibrium dissociation constant (Kd) in [8] (read-out: binding Kd to MDM2 RING protein) amounted to 2.34 µM. Further, the Annexin-V positive cells entry in data set [15] is “over 90%”. For the same molecule, in data set [16], the Kd came out at 2.75 µM. The “tolerability, deaths by day 30” value in [17] is “well tolerated, with no deaths”. In addition, in data set [18], the “activity on the MYCN IRES” value was “no activity”.
